Bioassay records: PubChem, several laboratories
NR2E3 ag-1: human photoreceptor-specific nuclear receptor agonism; hit rate 0.35% among 360,000; CHO-S Gal4-NCOR/VP16-NR2E3 two-hybrid, luciferase; inhibition of corepressor binding, % at 3.98 µM; Q9Y5X4;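 active means inhibition above the mean of all tested compounds plus 3 SD, cut at about 70% in these data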;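 further: 0% = DMSO with NR2E3 transfected cells and 100% = cells lacking NR2E3 construct; higher means lower luciferase signal from less NR2E3 corepressor binding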
Rev-erbA mod: Rev-erb alpha (human) modulation; P20393; Rev-erbα–FITC-DNA binding, fluorescence polarization, 90 min; activity, % at 10 µM; hit rate 0.79% among 370,000; AID 1259318;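 active means activity above about 14%, limit read from the data; passing the limit was not always enough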;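 further: 0% = DMSO wells with 35 nM protein and 100% = DMSO wells with 750 nM protein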
Target sequence (P20393 whole entry, looked up): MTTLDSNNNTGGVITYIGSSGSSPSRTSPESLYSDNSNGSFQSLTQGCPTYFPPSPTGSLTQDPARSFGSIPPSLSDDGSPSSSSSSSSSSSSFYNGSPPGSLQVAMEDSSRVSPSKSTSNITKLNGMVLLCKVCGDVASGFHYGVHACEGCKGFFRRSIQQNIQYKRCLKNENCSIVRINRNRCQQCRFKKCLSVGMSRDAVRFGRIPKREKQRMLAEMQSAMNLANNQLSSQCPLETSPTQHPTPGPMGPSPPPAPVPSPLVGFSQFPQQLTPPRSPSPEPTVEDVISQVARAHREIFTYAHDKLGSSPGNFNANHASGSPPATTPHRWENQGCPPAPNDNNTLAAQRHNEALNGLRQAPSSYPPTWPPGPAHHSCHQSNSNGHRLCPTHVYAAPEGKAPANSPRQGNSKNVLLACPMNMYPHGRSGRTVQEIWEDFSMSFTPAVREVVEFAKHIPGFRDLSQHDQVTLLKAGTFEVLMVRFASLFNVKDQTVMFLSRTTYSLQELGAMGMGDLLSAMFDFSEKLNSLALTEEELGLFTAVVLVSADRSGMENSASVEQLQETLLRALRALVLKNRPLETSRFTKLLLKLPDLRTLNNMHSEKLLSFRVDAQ
PG9 binder: small molecules binding HIV-1 gp120 antibody PG9. hit rate 0.43% among 360,000. TR-FRET gp120-PG9 antibody binding. inhibition, % at 6.7 µM; in the data active means inhibition above about 8.5%
rCAG RNA binder: molecules binding r(CAG) RNA repeats; r(CAG) RNA repeat, TO-PRO-1 dye displacement fluorescence; inhibition, % at 3 µM; hit rate 1.3% among 370,000; AID 651821;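 active means inhibition above the plate cutoff, the mean of all test compounds on that plate plus 3 SD, cut at about 35% in these data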;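 further: 0% = DMSO alone and 100% = 100 µM mitoxantrone as full dye displacement; higher means more dye released from RNA so lower well fluorescence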
NR2E3 ag-2: NR2E3 (human) agonism | Q9Y5X4 | GST-NR2E3/biotin-RetCOR TR-FRET, 1536-well | inhibition of corepressor binding, % at 4.78 µM | hit rate 0.12% among 320,000 | AID 2300;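 active means percent inhibition above the cutoff of mean plus 3 SD of all tested compounds, set per screening campaign, cut at about 20% in these data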;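 further: 0% = DMSO wells and 100% = biotin wells as full block of FRET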
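Material: NR2E3–RetCOR corepressor complex / Amount: 1.35 nM GST-NR2E3 / Medium: Tris pH 7.5 / Compound: single nominal compound dose of 4.8 µM / Incubation: 5 h at 4 °C / Technique: TR-FRET, Eu(K)-anti-GST donor, streptavidin-D2 acceptor, ex 340, em 617/671 nm / Read-out basis: percent loss of FRET ratio relative to control wells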
rCAG binder conf: r(CAG) RNA repeat binding, confirmation; shares compounds with rCAG RNA binder; TO-PRO-1 dye displacement fluorescence; inhibition, % at 3 µM; hit rate 70% among 4,300;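 active means inhibition above a per-plate cutoff, the mean inhibition of sample wells plus 3 SD, cut at about 35% in these data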;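 further: loss of TO-PRO-1 fluorescence as compound displaces dye from 1x1 AA loop RNA; 0% = DMSO only wells and 100% = 100 µM mitoxantrone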
DNA CAG counter: disrupts DNA CAG TO-PRO-1 complex, flagging rCAG hits | inhibition, % at 3 µM | shares compounds with rCAG RNA binder | hit rate 94% among 4,300 | d(CAG) DNA oligo TO-PRO-1 dye displacement, fluorescence;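 active means inhibition above its plate's cutoff, the mean test-well inhibition plus 3 SD, cut at about 4.8% in these data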;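 further: 0% = DNA dye mix with DMSO and 100% = 100 µM mitoxantrone; hits displace the dye from DNA and so lower well fluorescence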
DNA CAG DR: disrupts DNA CAG TO-PRO-1 complex in dose response; shares compounds with rCAG RNA binder; DNA CAG/GTC duplex TO-PRO-1 dye displacement fluorescence; IC50, µM; hit rate 20% among 250; in the data active means IC50 below about 10 µM
Active calls of the source: *; nt = not tested or not shown. Hits are enriched below; roughly 2.6% of the tested compounds scored in any of these assays.

SMILES	NR2E3 ag-1	Rev-erbA mod	PG9 binder	rCAG RNA binder	NR2E3 ag-2	rCAG binder conf	DNA CAG counter	others
Cc1ccc(Cc2c(-c3ccc(C#N)cc3)nc3c(C)cc(Br)cn23)cc1	-17	13	1	18	nt	nt	nt
O=C(/C=C/c1ccc2c(c1)OCO2)Nc1c(C(=O)O)[nH]c2ccccc12	-33	3	-3	45*	0	38*	13*
CC1(C)OC(=O)C2=C(C[C@@H](CCOCc3ccccc3)O[C@H]2c2ccc(F)cc2)O1	4	-2	-2	-1	nt	nt	nt
Cc1ccc(S(=O)(=O)Nc2cccc(S(=O)(=O)N3CCCC3)c2)cc1C	2	1	-2	10	nt	nt	nt
C=CCN1c2ccccc2C(=O)C(C)S1(=O)=O (stereo not given)	-37	-3	-2	1	nt	nt	nt
Cc1ccc(C)c(S(=O)(=O)Nc2ccccc2C(=O)Nc2ccc(S(=O)(=O)Nc3ncccn3)cc2)c1	17	1	2	77*	1	51*	18*
CCc1nnc(NC(=O)c2cc(-c3ccco3)nc3ccccc23)s1	-3	-32	1	36*	-2	23	16*
CCC(Sc1nc2ccsc2c(=O)n1Cc1ccc(C(=O)O)cc1)C(=O)Nc1cccc(OC)c1 (stereo not given)	-26	-3	1	46*	nt	36*	11*
CCN(CC)C(=O)C1=C(C)N(Cc2ccc(C(C)(C)C)cc2)C(=O)C(CC(=O)NC2CCCC2)C1 (stereo not given)	14	-3	1	-2	nt	nt	nt
COc1cccc(OCCOc2ccc(/C=C3\C(=N)N4N=C(S(C)(=O)=O)SC4=NC3=O)cc2OC)c1	-38	5	-3	52*	nt	91*	75*
O=C(Nc1ccc(C(=O)O)cc1)/C(=C\c1ccc([N+](=O)[O-])cc1)NC(=O)c1ccc(Br)cc1	-19	2	-1	44*	1	26	7.0*
O=C(/C=C/c1ccc(NC(=O)c2ccccc2-c2ccccc2C(=O)O)cc1)c1ccccc1	16	-5	0	68*	4	66*	24*
OCCCNc1ncnc2c1ncn2[C@H]1CN(Cc2ccco2)C[C@@H](CO)O1	7	-9	1	1	nt	nt	nt
CC1CN(C(=O)c2cc(S(=O)(=O)N3CCN(c4ccccc4)CC3)ccc2Cl)CC(C)O1 (stereo not given)	10	-7	0	-1	-2	nt	nt
O=C(O)[C@H](Cc1ccccc1)NC(=O)[C@H]1O[C@@H](n2ccc(=O)[nH]c2=O)[C@H](O)[C@@H]1O	nt	6	-2	1	nt	nt	nt
O=C(NC1CCCCCC1)c1ccc([N+](=O)[O-])s1	-11	-3	-1	10	nt	nt	nt
O=S(=O)(/N=C(/Nc1ccc(Cl)c(S(=O)(=O)Nc2ccccc2Cl)c1)c1ccc(F)cc1)c1ccccc1	23	-2	0	66*	3	71*	26*	DNA CAG DR=>30
Cn1cccc1/C=N/NC(=O)Cc1ccccc1	-12	-1	0	1	2	nt	nt
COc1ccccc1NS(=O)(=O)c1ccc(NC(=O)c2[nH]nc(OC)c2[N+](=O)[O-])cc1	11	2	-2	47*	nt	26	7.2*
CC1(C(=O)NS(=O)(=O)c2ccc(Cl)s2)CCN1C(=O)Cc1ccc(-c2ccccc2)cc1 (stereo not given)	26	-6	-1	74*	nt	75*	38*
CN(CCC#N)C(=O)COC(=O)c1c2c(nc3ccccc13)/C(=C/c1ccco1)CC2	-55	-38	-4	69*	13	52*	28*
COc1ccc(N=C2SC(C(=O)Nc3ccc(C(=O)O)cc3)CC(=O)N2Cc2cccs2)cc1 (stereo not given)	-19	2	0	61*	-3	60*	20*
Cc1ccc(S(=O)(=O)Oc2ccc(/C=C(/NC(=O)c3ccccc3)C(=O)O)cc2)cc1	13	-5	-1	40*	4	37*	9.3*
COc1cccc(OCC(=O)Nc2cc(NC(=O)COc3cccc(OC)c3)cc(C(=O)O)c2)c1	-12	2	-1	55*	3	53*	18*
O=C(NNC(=S)Nc1ccc(Cl)c(Cl)c1)c1cccc([N+](=O)[O-])c1	-16	7	2	79*	-1	79*	33*
SMILES	NR2E3 ag-1	Rev-erbA mod	PG9 binder	rCAG RNA binder	NR2E3 ag-2	rCAG binder conf	DNA CAG counter	others
COc1cccc(-c2ncn(CCc3ccccc3OC)c2C(C)C)c1	22	2	0	-1	nt	nt	nt
O=C(N/N=C/c1ccc(O)c([N+](=O)[O-])c1)C1CC1(c1ccccc1)c1ccccc1 (stereo not given)	25	10	-1	50*	1	50*	19*
COC(=O)c1ccc(CSc2nc3scc(-c4cccs4)c3c(=O)[nH]2)o1	-52	-7	-2	35*	-3	32	14*
CC(C)(C)C(=O)NC(=S)NNC(=O)c1ccncc1	-38	-1	-2	4	1	nt	nt
Cc1cccc(N2C(=O)C(O)=C(C(=O)c3cccs3)C2c2ccc(F)cc2)n1 (stereo not given)	-4	0	6	3	18	nt	nt
CC(C)c1ccc(OC[C@@H](O)CN2CCC(C(O)(c3ccccc3)c3ccccc3)CC2)cc1	nt	-1	nt	3	nt	nt	nt
O=C(Nc1cccc(O)c1)c1ccc2c(c1)C(=O)N(Cc1ccco1)C2=O	7	-3	-3	9	3	nt	nt
O=C(N/N=C(\CC(=O)c1cccs1)C(F)(F)F)c1ccncc1	-3	4	-3	10	-6	nt	nt
O=C(c1ccccc1)N1CCC(c2nc(-c3ccc(S(=O)(=O)NCC4CCCO4)cc3)no2)CC1 (stereo not given)	21	-6	1	-3	5	nt	nt
Cc1ccc(NS(=O)(=O)c2ccc(Cl)c(C(=O)Nc3ccccc3-c3nc4ccccc4[nH]3)c2)cc1C	-6	2	-3	47*	3	42*	24*
CNCC[C@@H](Oc1ccccc1)c1ccccc1	nt	-7	nt	nt	nt	nt	nt
Cc1ccc(S(=O)(=O)CCSc2cccc(C(=O)Nc3ccccc3C(=O)O)c2)cc1	4	5	-1	80*	-1	83*	52*
